Assay results reported in ChEMBL document CHEMBL4513216, “Probing the Open Global Health Chemical Diversity Library for Multistage-Active Starting Points for Next-Generation Antimalarials” (ACS Infect Dis, 2020).

Assay: Toxicity liver stage against HepG2, at 10uM
Assay type: cell-based
Design: test concentration 10 uM, cell line HepG2-A16-CD81EGFP
Settings: human, HepG2-A16-CD81EGFP cells; read-out: INHIBITION
Method in brief: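 Uninfected HepG2-A16-CD81EGFP cells, 3 × 10^3 per well, 1536-well, plated on prespotted compound at 10 μM final, parasite-free screening media added to match infected plates; puromycin 10 μM positive, DMSO 0.5% negative; run in parallel with 48 h PbLuc assay at 37 °C, 5% CO2; viability by CellTiter-Glo luminescence, normalized to controls.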

| SMILES | cytotoxicity at 10 µM [%] |
| --- | --- |
| Clc1cc(Cl)cc(CN2CCC(NCc3cc[nH]n3)CC2)c1 | 11.1 |
| CCn1nc2c(cc1=O)CN(Cc1nc(-c3ccoc3)no1)CC2 | 4.9 |
| COc1cccc2c1OCCCN(c1nc(N)nc3c1CCNC3)C2 | 0.944 |
| CN(C)c1ccc(CC2CCCN(c3cnccn3)C2)nn1 (stereo unspecified) | 4.71 |
| CS(=O)(=O)Cc1cccc(CNS(=O)(=O)c2ccc(F)c(F)c2)c1 | 1.33 |
| COc1cccc(-n2c(C)cc(C(=O)NCCCC(N)=O)c2C)c1 | -11.9 |
| CS(=O)(=O)NCC1(c2ccccc2Br)CC1 | -5.51 |
| CCn1c(CN(C)C(=O)c2ccc(OC)nc2)nc2ccccc21 | -6.23 |
| O=C(NC1CCOCC1)c1cccc(C2CCCNC2)c1 (stereo unspecified) | 2.58 |
| CCn1ccnc1CN1CCCC1c1noc(C2CC2)n1 (stereo unspecified) | -17.4 |
| COc1c(CNCc2ccc(CS(C)(=O)=O)cc2)c(C)nn1C | -4.47 |
| COc1ccc(F)cc1C(C)NC(=O)Nc1nnc(C)s1 (stereo unspecified) | -1.01 |
| CN(C)c1cc2c(nn1)CCN(C(=O)c1cc3c(s1)CCCC3)C2 | -6.3 |
| O=C(c1cccc(F)c1)N(CCCO)S(=O)(=O)c1cccs1 | 3.51 |
| CC(C)(C)n1ccc(C(=O)N2CCCC(c3ccc(C(=O)O)cc3)C2)c1 (stereo unspecified) | 1.31 |
| c1cc(CO[C@@H]2CN(Cc3ccoc3)[C@@H]3CCCO[C@@H]32)ccn1 | -102 |
| CC(=O)N(Cc1noc(C2CC2)n1)C1CCN(CC2CCOCC2)C1 (stereo unspecified) | 1.29 |
| CCc1cnc(N2CCC3(CCN(Cc4cccc(C)c4)C3=O)C2)nc1 (stereo unspecified) | -0.891 |
| O=C(Cc1cccs1)NCC1(O)CCSC1 (stereo unspecified) | -9.66 |
| CCN1CCN(C(=O)C2CCCc3[nH]ncc32)CC1 (stereo unspecified) | -1.21 |
| OC(CN(Cc1ccccc1)Cc1cscn1)c1ccco1 (stereo unspecified) | 5.04 |
| Cc1cnn(CC2CCCN2CC(=O)N(C)Cc2cnn(C)c2)c1 (stereo unspecified) | 8.92 |
| CO[C@H]1CN(Cc2ccc(F)c(F)c2)C[C@@]12CCCO2 | -5.52 |

| SMILES | cytotoxicity at 10 µM [%] |
| --- | --- |
| CC(C)N1CC2(CCCN(Cc3noc(C4CCCC4)n3)C2)CCC1=O (stereo unspecified) | 0.00194 |
| CCc1ccc(C(C)NC(=O)CN(C)Cc2ccc(C)o2)cc1 (stereo unspecified) | 18.4 |
| CC(C)c1nnc2ccc(N3CCC(C(=O)NC4CC4)CC3)nn12 | -5.01 |
| Cc1ccc(-n2nnc(C(=O)NCC3CCCCC3)n2)cc1 | -3.5 |
| CC(C)C1CN(c2ncccn2)CCC(=O)N1Cc1ccc(F)cc1 (stereo unspecified) | 1.76 |
| CN(CCN1CCOCC1)C(=O)C1(c2ccc(F)cc2F)CCC1 | -6.68 |
| CS(=O)(=O)N1CCOCC12CCN(Cc1ccc(F)cc1)CC2 | 3.39 |
| CC(c1ccc(Br)cc1)N1CCCN(C(N)=O)CC1 (stereo unspecified) | 2.1 |
| Cc1n[nH]cc1CNC1CCN(c2ccccc2)CC1 | -52.2 |
| Cc1ccc(C(C)C(=O)N2CCCN(Cc3cscn3)CC2)cc1 (stereo unspecified) | -5.31 |
| Cc1ccc(NC(=O)NC(C)c2nc[nH]n2)cc1Cl (stereo unspecified) | -2.06 |
| CCS(=O)(=O)c1ccccc1N1CCC(NC(=O)c2ccc[nH]2)CC1 | -8.26 |
| COc1ccc(-n2ccc(CNCc3ccc(OC)c(O)c3)n2)cc1 | 0.51 |
| Cc1nc(C)c(C(=O)N2CCCC2(C)C(=O)NC2CCCC2)o1 (stereo unspecified) | 0.61 |
| NC(=O)C1CCN(CCc2ccc(NCc3ccsc3)cc2)CC1 | 0.867 |
| CN(Cc1cnn(C)c1)C(=O)NC1CCC(O)CC1 (stereo unspecified) | -14.7 |
| CN(C)CCN(Cc1ccc(Cl)cc1)C(=O)c1ccncc1 | 7.99 |
| COc1ccc(CN(CC2CCCO2)C(=O)CN2CCOC2=O)cc1 (stereo unspecified) | -1.39 |
| CCc1nc(C2CCCN2C(=O)CCc2c(C)noc2Cl)no1 (stereo unspecified) | -7.07 |
| O=C(CCCn1cnnn1)N1CCC(c2ccncc2)CC1 | -4.8 |
| N[C@H]1CN(C(=O)c2ccc(Cl)cc2F)C[C@@H]1C1CC1 | -44.3 |
| Cc1nc(C)n(CC2CN(CCOc3ccc(C#N)cc3)CCO2)n1 (stereo unspecified) | -2.69 |
| Cc1cc(N(C)C)nc(C2COCCN2Cc2nccn2C)n1 (stereo unspecified) | -3.43 |

| SMILES | cytotoxicity at 10 µM [%] |
| --- | --- |
| Cc1cccc(CC(=O)N2CCCC(c3n[nH]c4nccnc34)C2)c1 (stereo unspecified) | -8.52 |
| CC1CCN(CC2CCCN(C(=O)Nc3ccccn3)C2)CC1 (stereo unspecified) | -9.85 |
| Cn1nnn(-c2ccc(NS(=O)(=O)c3ccc(F)c(Cl)c3)cc2)c1=O | -4.57 |
| Cc1cc(Cc2ccc(S(=O)(=O)N3CCCC3)cc2)c(=O)[nH]n1 | 6.47 |
| CN(CCc1ccc2c(c1)CCO2)C1CCS(=O)(=O)CC1 | -7.94 |
| Cc1nc(C)c(C(=O)Nc2cc(N3CCC(C)CC3)ncn2)s1 | -8.11 |
| Cc1cccc(CN2C[C@@H]3OCCN(S(=O)(=O)N(C)C)[C@@H]3C2)c1 | -12.4 |
| C=C(C)CN1CCN(Cc2cnc(-c3ccccc3C)nc2)CC1 | -33.6 |
| NC(=O)c1cn2cc(-c3ccccc3Cl)n(CC3CC3)c(=O)c2n1 | -1.35 |
| CS(=O)(=O)N[C@@H]1COC[C@@H]2CN(Cc3ccco3)C[C@@H]21 | -1.43 |
| O=C(c1ncccn1)N1CC[C@H]2OCC[C@@]2(COc2ccccn2)C1 | -146 |
| CSc1ccc(C(=O)N2C[C@@H]3CC[C@H]2CN(Cc2ccccc2)C3)cc1 | -5.49 |
| CC(C)(C)CC(NC(=O)c1nc(=O)[nH][nH]1)c1ccc(F)cc1 (stereo unspecified) | -2.42 |
| CNC(=O)NC(C)c1nc(-c2ccc(Br)cc2)no1 (stereo unspecified) | 7.71 |
| NC(=O)CN(CC(=O)NCCc1c(F)cccc1F)C1CCCC1 | -8.02 |
| Cn1cc(N2CCC(NC(=O)c3c(F)cccc3F)C2=O)cn1 (stereo unspecified) | 2.5 |
| O=C(CCn1cccn1)N1CCSCC1 | -5.92 |
| N#CCCN(CCC#N)C(=O)CN(C1CC1)C1CCc2ccccc21 (stereo unspecified) | 5.92 |
| CN(CCn1cnc(-c2ccccc2)c1-c1ncc[nH]1)S(C)(=O)=O | 1.87 |
| O=C(C1CCOCC1)N1CCN2C(=O)N(Cc3ccc(F)cc3)C[C@H]2C1 | -1.34 |
| Cc1cccc(-n2cnc(Cl)c2CO)c1 | -11.8 |
| CC(=O)N1N=C(c2ccccc2)OC1C(=O)N(C)CCc1ccccc1 (stereo unspecified) | 3.54 |
| COc1ncc(CN(CCN(C)C)Cc2ccc(C)s2)cn1 | -50.3 |

| SMILES | cytotoxicity at 10 µM [%] |
| --- | --- |
| CNC(=O)[C@H]1C[C@@H]2CN(S(=O)(=O)c3ccccc3)C[C@@H]2N1C | -5.27 |
| OCc1c(Cl)ncn1-c1ccccc1 | -8.99 |
| N#Cc1ccc(NCCC(=O)N2CCCc3ccccc32)nc1 | -1.33 |
| CCSC(C)c1nc(-c2ccc(C)nn2)no1 (stereo unspecified) | -6.24 |
| CN1CCN(c2cc(CNC(=O)c3ccc(=O)[nH]n3)ccn2)CC1 | -15 |
| c1coc(CN2CCOC3(COCCN(Cc4ccncc4)C3)C2)c1 (stereo unspecified) | 4.03 |
| Cc1cc(C(=O)N2CCN(c3nc4c(C(C)C)cccc4s3)CC2)on1 | 6.64 |
| N#Cc1ccc(F)c(CN2CCCCC2Cn2cccn2)c1 (stereo unspecified) | -0.674 |
| CCC1CN(C(=O)CN2CCN(c3nccc(OC)n3)CC2)CCO1 (stereo unspecified) | -6.21 |
| Cc1cc(C)n(CC(=O)NC2CCCCNC2=O)n1 (stereo unspecified) | -14.7 |
| CC(C1CC1)N(C)C(=O)c1cnc(-c2ccc3c(c2)OCO3)s1 (stereo unspecified) | -7.06 |
| Cc1cccc(CO[C@@H]2CO[C@@]3(CCN(S(=O)(=O)N(C)C)C3)C2)n1 | 4.14 |
| CCc1cc(NC(CCO)c2ccc(OC)cc2)n2nccc2n1 (stereo unspecified) | -30.4 |
| Cc1nn(C)c2c(N3CCN(C(=O)c4ccccc4)CC3)ncnc12 | 10.9 |
| CC(C)[C@@H]1CN(Cc2ccccc2C#N)C[C@H]1C(=O)O | 6.3 |
| CCn1ccnc1CN(C)C1CCCN(CCCc2ccccc2)C1 (stereo unspecified) | 7.35 |
| CCCc1nc(C)cc(N2CCNC(C(=O)NC3CC3)C2)n1 (stereo unspecified) | -56.5 |
| CC(CN1CCOCC1)OC(=O)c1ccccc1Cl (stereo unspecified) | -4.52 |
| O=C(C1CC1)N1CCc2[nH]cnc2C12CCN(C1CCOCC1)CC2 | -1.16 |
| CCc1nn(-c2cc(Oc3cc(C)ccc3C)ncn2)c(N)c1C#N | 12.9 |
| CCNC(=O)[C@@H]1C[C@@H](NC(=O)c2cc(C)on2)CN1Cc1ccccn1 | -6.78 |
| N#Cc1cccnc1N1CCCN(C(=O)CCc2nccs2)CC1 | -11.5 |
| COc1ccc2c(c1)NC(C1CCNCC1)NS2(=O)=O (stereo unspecified) | -2.86 |

| SMILES | cytotoxicity at 10 µM [%] |
| --- | --- |
| COc1cccc(CNC(=O)CN2CCCC(Cn3cncn3)C2)c1 (stereo unspecified) | -18.2 |
| CN(C)C(=O)COC[C@]12COC[C@H]1CN(C1CCCC1)C2 | -108 |
| CCc1nc2c(N3CCCC(c4nccn4CCOC)C3)ncnc2o1 (stereo unspecified) | -11.2 |
| O=C(CCc1ccccc1Br)NCC(=O)NCc1ccccc1 | 0.988 |
| O=C(CCN1CCCC1c1cccc2c1OCCO2)N1CCCCC1 (stereo unspecified) | 2.43 |
| CC(=O)c1cc2ncc(C(=O)NC3CCCCC3)cc2[nH]1 | 0.0039 |
| N#Cc1cccc(CN2Cc3nccn3CC(CN3CCCC3)C2)c1 (stereo unspecified) | -135 |
| CCNCCc1nc2cc(F)ccc2[nH]1 | 5.18 |
| CNS(=O)(=O)CC(=O)NC(C)Cc1cccc(Cl)c1 (stereo unspecified) | -8.15 |
| CC(C)n1cnc(-c2nc(C(=O)N3CCN(C)CC3)c3ccccn23)c1 | 8.88 |
| CCN(CC)S(=O)(=O)NCC1Cc2ccccc2O1 (stereo unspecified) | 0.477 |
| c1ccc2c(Cc3nnc([C@H]4CCN(CC5CC5)C4)o3)c[nH]c2c1 | 4.73 |
| CC(CNS(=O)(=O)CCCC#N)c1ccsc1 (stereo unspecified) | 3.02 |
| CC(C)OCCSCc1nnc(-c2cccc(F)c2)o1 | 9.45 |
| Cn1nc(CN2CCC(c3ccncc3)CC2)c2c(Cl)cccc21 | -6.06 |
| N#CCC(=O)NCc1nnc2n1CCN(Cc1ccco1)C2 | -139 |
| CC(C)c1nc(C2CCCN2CC(=O)Nc2cccnc2)no1 (stereo unspecified) | -10.1 |
| Cc1nnc(N2CCCC3(CN(c4ccccn4)CCO3)C2)o1 (stereo unspecified) | -98.8 |
| Cc1nc2ccccc2nc1NCc1nnc2n1CCC2 | -1.8 |
